# Assay outcomes: PubChem BioAssay, several laboratories
# Hits are enriched below; roughly 1.4% of the tested compounds scored in any of these assays.
# CTSL1 counter: Fasciola hepatica cathepsin L1 inhibitors, primary screen, counter-screen for PFM18AAP inhibitor project, biochemical, QFRET, fluorogenic peptide substrate; actives 0.49% (n = 300,000); recombinant F. hepatica cathepsin L1, Z-Leu-Arg-MCA fluorescence; AID 1906, 2009; inhibition, % at 5.96 µM;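 active = inhibition above the mean of all tested compounds plus 3 SD, set per screening campaign, cut at about 17% in these data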
# UCH37 inh: inhibitors of human UCH37 deubiquitinase, primary screen, biochemical, Ub-AMC cleavage, fluorescence. purified proteasome/UCH37. inhibition, % (no concentration beside the values). actives 0.33% (n = 330,000);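 active = mean inhibition over replicate wells above about 20%, limit read from the data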
# Target sequence (Q9Y5K5 whole entry, looked up): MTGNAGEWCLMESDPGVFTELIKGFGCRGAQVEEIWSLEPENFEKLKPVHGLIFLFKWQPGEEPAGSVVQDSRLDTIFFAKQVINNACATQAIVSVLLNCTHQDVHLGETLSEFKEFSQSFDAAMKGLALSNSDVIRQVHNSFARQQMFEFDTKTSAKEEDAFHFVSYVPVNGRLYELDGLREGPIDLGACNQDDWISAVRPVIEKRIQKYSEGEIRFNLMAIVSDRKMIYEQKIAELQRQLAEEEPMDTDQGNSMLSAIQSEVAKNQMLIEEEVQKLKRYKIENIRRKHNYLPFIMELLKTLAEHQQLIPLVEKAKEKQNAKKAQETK
#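 Assay system: Proteasome-bound UCH37. Buffer or medium: pH 7.4 Tris-HCl (50 mM) with ovalbumin, ATP-MgCl2, DTT. Incubation: 30 min preincubation with enzyme, 25 min cleavage at room temperature. Measured by: fluorescence, ex 355 nm, em 460 nm. Read-out basis: percent inhibition. Control set: wells without proteasome as full block, compound-free enzyme plus substrate as uninhibited.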
# UBC9 SUMO inh: inhibitors of in vitro SUMOylation cascade, primary screen, biochemical, HTRF, uHTS; SUMO-conjugating enzyme UBC9 (Homo sapiens), P63279; HTRF SUMOylation assay, SAE1/SAE2 + UBC9; inhibition, % at 35 µM; actives 0.36% (n = 290,000); in the data active = inhibition above about 50%, passing the limit was not always enough
# Target sequence (P63279 whole entry, looked up): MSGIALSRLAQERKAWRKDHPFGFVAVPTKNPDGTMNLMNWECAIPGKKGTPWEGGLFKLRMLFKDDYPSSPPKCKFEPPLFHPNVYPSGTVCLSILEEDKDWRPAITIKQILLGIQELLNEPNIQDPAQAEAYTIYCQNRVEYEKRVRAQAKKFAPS
# Neddyl block: inhibitors of cullin neddylation, primary screen, biochemical, TR-FRET, uHTS, NAE and Ubc12 | actives 0.58% (n = 360,000) | NEDD8-conjugating enzyme Ubc12 (Homo sapiens) + NEDD8-activating enzyme E1 regulatory … | inhibition, % at 25 µM | AID 651699, 2012; in the data active = inhibition above about 36%
# Neddyl conf: blockade of NEDD8 conjugation to cullin – biochemical, TR-FRET, single concentration, confirmation; actives 13% (n = 1,800); calls only at 25 µM; TR-FRET cullin neddylation biochemical assay; shares compounds with Neddyl block; in the data active = inhibition above about 40%;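 also: neddylation substrate is the cullin 1 ring ligase complex with SKP2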
# A number is an active result; i = inactive; ? = inconclusive; nt = no result given; + = active, no number.
SMILES,CTSL1 counter,UCH37 inh,UBC9 SUMO inh,Neddyl block,Neddyl conf
COc1cc2c(cc1OC)C(C1C(=O)CCCC1=O)N(C(=O)CCl)CC2 (stereo not given),i,i,i,nt,nt
O=C(Cn1nc(-c2ccco2)ccc1=O)Nc1cc(Cl)ccc1Cl,i,i,i,47.2,i
O=C(NCCCc1ccccc1)c1ccccc1O,i,i,i,41.9,i
Cn1c(=O)c2nc(-c3ccccc3)c(-c3ccccc3)nc2n(C)c1=O,i,i,nt,51.7,i
CN(C)c1cccc(C(=O)NCc2ccccc2)c1,i,i,i,40.6,i
Cc1ccc(S(=O)(=O)CNC(=O)c2ccccc2)cc1,36,i,i,i,nt
O=C(Nc1ccc(F)cc1)Nc1nnc(-c2ccncc2)s1,i,i,i,i,nt
CN(C)c1ccc(/C=N/NC(=O)Cn2nnc3ccccc32)cc1,i,nt,i,40.3,i
Clc1ccc(-c2cn3ccccc3n2)cc1,i,i,i,40,i
C[C@H](NC(=O)c1cc2c(cn1)[nH]c1ccccc12)C(=O)O,nt,nt,i,42,+
COc1cc(C=NNC(=O)COc2ccc(C)cc2)ccc1OC(=O)c1cccs1,nt,i,nt,nt,nt
O=C(NNC1=Nc2ccccc2SC1)c1cccc([N+](=O)[O-])c1,i,i,i,43,i
CCOC(=O)c1c(C)c(-c2ccccc2)n(CC(=O)NCCC(C)C)c1C,89,i,i,i,nt
Cc1cc(C)nc(NN=Cc2c(CO)cnc(C)c2O)n1,nt,i,nt,nt,nt
Cn1nc(-c2ccc(Cl)cc2)nc2c(=O)n(C)c(=O)nc1-2,113,92,i,nt,nt
COc1cccc(/C=C/C(=O)OCC(=O)NCC2CCCCC2)c1OC,nt,i,nt,30.5,i
CC/C=C\C/C=C\C/C=C\CCCCCCCC(=O)O,26,i,nt,i,nt
O=C(N/N=C\c1c(O)ccc2ccccc12)c1ccc(O)cc1,i,nt,i,i,nt
CC(=O)ON=C(N)c1cnn2c(C(F)(F)F)cc(C(F)(F)F)nc12,nt,i,nt,nt,nt
O=C(NN=Cc1ccncc1)C1CC1C(=O)NN=Cc1ccncc1 (stereo not given),nt,i,nt,nt,nt
CCCCN(C)C=Nc1c(C#N)cnn1-c1ccc(C)cc1,nt,i,nt,nt,nt
COc1ccc2oc(C(=O)Nc3nccs3)c(C)c2c1,i,i,nt,i,nt
COc1ccc2ccccc2c1/C=N\NC(=O)c1cccnc1,i,nt,nt,i,nt
CCN1C(=O)c2cccc3c(S(=O)(=O)NCc4cccnc4)ccc1c23,i,i,?,nt,nt
CCCNC(=O)C(=O)NN=Cc1ccc(OCc2ccccc2)cc1,nt,i,nt,nt,nt
SMILES,CTSL1 counter,UCH37 inh,UBC9 SUMO inh,Neddyl block,Neddyl conf
O=C(O)c1ccc(NC2=C/C(=N/S(=O)(=O)c3cccs3)c3ccccc3C2=O)cc1,nt,nt,nt,i,nt
CC(=O)Nc1ccc(C(=O)COC(=O)CCN2C(=O)C3CC=CCC3C2=O)cc1 (stereo not given),i,i,i,57.8,i
NC(=NN=Cc1ccc([N+](=O)[O-])cc1)c1nonc1N,nt,i,nt,nt,nt
CCOC(=O)N1CCN(CC(O)c2ccc3cc[nH]c3c2)CC1 (stereo not given),i,i,i,i,nt
COC(=O)c1ccccc1NC(=O)CN1CCN(c2ccccn2)CC1,i,i,i,i,nt
O=C(O)c1cc(OCc2ccccc2)cc(OCc2ccccc2)c1,i,i,i,i,nt
CCCC(=O)NC(c1ccccc1Cl)c1ccc2cccnc2c1O (stereo not given),i,nt,93,i,nt
CC(C)COc1ccc(-c2nn(-c3ccccc3)cc2/C=C2/SC(=S)N(CC(=O)O)C2=O)cc1,i,21.9,i,i,nt
COc1ccc(C2C(C#N)=C(N)Oc3cc(O)ccc32)cc1Cl (stereo not given),i,i,i,48.4,i
Cc1ccc(N(C(=O)CCl)C(C(=O)NC2CCCCC2)c2cccnc2)cc1C (stereo not given),18,i,i,nt,nt
COc1ccc(-c2cc(-c3ccco3)[nH]c(=O)c2C#N)cc1,i,i,i,53.6,i
O=C(COC(=O)/C=C/c1ccco1)NC1CCCCC1,nt,i,nt,i,nt
O=c1c2c(nc3c(-c4cccc(Br)c4)c[nH]n13)CCCC2,i,i,i,45.7,i
CCc1nnc(NC(=O)c2cc(-c3ccccn3)nc3ccccc23)s1,i,i,i,i,nt
O=c1ccc2cc3c4c(c2o1)CCCN4CCC3,i,i,i,50,nt
CCCN(CCC)CCCNC(=O)c1cc2c(-c3ccc(OC)c(OC)c3)nn(C)c2s1,i,i,i,41.4,i
O=C(COC(=O)/C=C/c1ccccc1)NCC1CCCO1 (stereo not given),i,i,i,i,nt
COC(=O)NN=C(C)c1ccc(C)c([N+](=O)[O-])c1,nt,i,nt,nt,nt
CCSC1=N/C(=C\c2ccccc2)C(=O)N1c1ccc(OC)cc1,i,i,i,nt,nt
CN(C)CCN(C(=O)/C=C/c1cccs1)c1nc2ccc(Br)cc2s1,i,i,nt,40.1,i
O=c1[nH]c(Nc2ccccc2)cc2ccccc12,104.6,i,84.5,i,nt
CC1(C)CC2(CCO1)C(Nc1ccccc1)=NC(=S)N2CC(N)=O (stereo not given),i,i,i,36.3,i
COC(=O)C1CCN(c2nc3ccccc3nc2C(C#N)C(=O)OCC(C)C)CC1 (stereo not given),i,i,i,41.0,i
Cc1ccc(SCc2cc(=O)[nH]c(N=C(N)Nc3cccc4ccccc34)n2)cc1,nt,i,nt,nt,nt
CC(=O)OCCCNc1cc(Sc2ccc(C)cc2)c2nonc2c1[N+](=O)[O-],i,i,i,i,nt
SMILES,CTSL1 counter,UCH37 inh,UBC9 SUMO inh,Neddyl block,Neddyl conf
COc1ccc(-n2cc(CNCc3cccnc3)c(-c3cccc(F)c3)n2)cc1,i,i,i,48.3,+
Cc1cc(O)c(C=Nc2ccc(N3CCOCC3)cc2)c(C)c1Cl,i,i,i,i,nt
COc1ccc(-n2ccnc(SCC(=O)NC3CCCC3)c2=O)cc1OC,i,i,nt,i,nt
COc1ccc(C2(O)CC3CCC(C2)N3c2nc(C)cc(C)c2C#N)cc1 (stereo not given),i,i,i,38,i
Cc1cc(NN=Cc2ccccc2Br)nc2ccccc12,nt,i,nt,nt,nt
Cc1ccc(C)c(N(C(=O)c2snc(C(N)=O)c2N)C(C(=O)NCC2CCCO2)c2cccs2)c1 (stereo not given),i,i,i,nt,nt
Cc1ccc(OCC(=O)NN=Cc2ccc(O)cc2)c([N+](=O)[O-])c1,nt,i,nt,nt,nt
COCCNC(=O)C1CCCN(Cc2ccccc2)CC1 (stereo not given),nt,nt,nt,i,nt
N#CC(C(=O)N1CCOCC1)=c1sc(=Cc2ccccn2)c(=O)n1-c1ccccc1,nt,i,nt,nt,nt
CC(C)(C)NC(=O)C(c1ccccc1)n1c(=O)c(-c2ccccc2)nc2ccccc21 (stereo not given),nt,nt,nt,42.6,i
N#Cc1nc(-c2ccco2)oc1NCc1ccccc1Cl,i,i,i,39.4,i
O=c1c2ccccc2nc2c3ccccc3cnn12,i,i,i,44,i
c1cc2c3c(cccc3c1)-c1cnccc1-2,nt,i,nt,56,+
CCN(c1cccc(C)c1)S(=O)(=O)c1ccc2c3c(cccc13)C(=O)N2,i,i,i,i,nt
CCc1ccccc1N(C(=O)c1snc(C(N)=O)c1N)C(C(=O)NCC1CCCO1)c1ccc(OC)c(OC)c1 (stereo not given),nt,i,i,nt,nt
